HTRA1 inh: HTRA1 (human) protease inhibition; Q92743; recombinant HTRA1, FP-rhodamine activity-based probe, fluorescence polarization; inhibition, % at 5.96 µM; 0.5% of 340,000 active; AID 504803; in the data active = inhibition above about 36%;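 note: 0% = enzyme with DMSO and 100% = wells lacking enzyme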
ABHD4 inh: ABHD4 (mouse) inhibition, primary FP screen; Q8VD66; purified mABHD4, FP-Rh probe fluorescence polarization; inhibition, % at 8.92 µM; 0.54% of 370,000 active; AID 720543;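 active = inhibition exceeding the mean over every tested compound plus 3 SD, cut at about 30% in these data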;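 note: 0% = plate median of compound wells and 100% = S159A mutant with DMSO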
Target sequence (Q8VD66 whole entry, looked up): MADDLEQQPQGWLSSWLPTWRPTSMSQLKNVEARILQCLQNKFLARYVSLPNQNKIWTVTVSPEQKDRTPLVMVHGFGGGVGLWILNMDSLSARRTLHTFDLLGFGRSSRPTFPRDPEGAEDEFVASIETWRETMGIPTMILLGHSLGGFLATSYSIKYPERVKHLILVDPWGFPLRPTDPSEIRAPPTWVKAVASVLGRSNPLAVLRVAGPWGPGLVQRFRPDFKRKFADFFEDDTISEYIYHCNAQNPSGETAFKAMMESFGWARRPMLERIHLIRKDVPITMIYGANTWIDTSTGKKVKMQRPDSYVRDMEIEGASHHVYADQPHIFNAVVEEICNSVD
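Doses – 8.92 µM, single dose · Material – wild-type mouse ABHD4 protein · Replication – single well per compound (singlicate) · Measure – percent inhibition of probe binding, normalized to plate controls · Schedule – 45 min compound pre-incubation plus 60 min probe step, 25 °C · Detection – fluorescence polarization with parallel and perpendicular emission, 525/598 nm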
Tn7 DDE FP: disrupts Tn7 cyclic peptide binding to fibrin D-Dimer-E complex | FP displacement of FITC-Tn7 peptide from fibrin DD(E); 0% = median of compound wells per plate | AID 720508 | inhibition, % at 8.3 µM | P02675 | 0.13% of 370,000 active;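 active = inhibition above the mean of compounds falling within the control limits plus 3 SD of them, cut at about 14% in these data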;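 note: 0% = plate median of compound wells and 100% = 10 µM Aha-Tn7 peptide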
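System: human fibrin DD(E); quantity: Fibrin-DD(E) at 2 µM final; also added: fluorescent Tn7 probe at 0.1 µM; compound dosing: single nominal test concentration of 8.3 µM per compound; schedule: 10 min preincubation, 3 h with tracer, room temperature; detection: fluorescence polarization of the labelled Tn7 tracer; repeats: one replicate per compound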
TCR CD3 inh: blocks the human TCR-CD3 interaction; inhibition, % at 9.4 µM; TAMRA-labeled TCR probe fluorescence, biochemical; 0.37% of 360,000 active;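 note: recombinant mutant TCR 2C K166C tagged with TAMRA read by polarization; 0% = receptor in buffer alone and 100% = receptor with positive control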
DDE Tn6 FP inh: inhibitors of Tn6 peptide binding to human fibrin DD(E); Fibrin DD(E) TRITC-Tn6 fluorescence polarization displacement; inhibition, % at 8.3 µM; AID 720509; 0.21% of 370,000 active;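 active = inhibition above a per-campaign cutoff: mean of compounds within control limits plus 3 SD, cut at about 15% in these data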;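 note: 0% = median of all compound wells on the plate and 100% = blocking peptide control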
HTRA1 inh conf: confirmation of human HTRA1 inhibitors | shares compounds with HTRA1 inh | recombinant HTRA1, FP-rhodamine activity-based probe, fluorescence polarization | inhibition, % at 5.96 µM | 66% of 1,600 active;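 active = mean inhibition over three repeats above a set limit taken from the earlier primary screen, cut at about 37% in these data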;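 note: 0% = HTRA1 with DMSO and 100% = wells lacking HTRA1; inhibitors block probe binding so polarization drops and inhibition rises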
BSA probe FL: interferes with TAMRA-BSA probe, flagging TCR-CD3 hits; shares compounds with TCR CD3 inh; 10% of 1,200 active; inhibition, % at 9.4 µM; TAMRA-labeled BSA probe fluorescence counterscreen; in the data active = inhibition above about 23%;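 note: 0% = buffer low control and 100% = reference high control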
TCR-CD3 inh conf: TCR-CD3 interaction inhibition, confirmation. shares compounds with TCR CD3 inh. TAMRA-labeled TCR probe fluorescence binding assay. inhibition, % at 9.4 µM. 48% of 1,200 active
ABHD4 confirm: ABHD4 (mouse) inhibition, FP confirmation; shares compounds with ABHD4 inh; purified mABHD4, FP-Rh probe fluorescence polarization; inhibition, % at 8.92 µM; 55% of 1,800 active;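 active = mean inhibition across replicates above the hit cutoff set in the primary screen, cut at about 30% in these data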;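 note: 0% = wild-type ABHD4 with DMSO and 100% = catalytically dead S159A mutant with DMSO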
Numbers without * were called inactive; x = not tested or not shown. Hits are enriched below; roughly 1.3% of the tested compounds scored in any of these assays. Cut-off read from the data, not from the text of the source, unless noted: active = inhibition above about 19%; inactive = the rest.

SMILES	HTRA1 inh	ABHD4 inh	Tn7 DDE FP	TCR CD3 inh	DDE Tn6 FP inh	HTRA1 inh conf	others
COC(=O)C1=C(c2ccc(OCc3ccccc3)cc2)C[C@@H]2CC[C@H]1N2C(=O)NCc1ccc(OC)cc1	-40	41*	-4	-2	-4	x	ABHD4 confirm=43*
NC(N)=N/N=C/c1ccc(N(c2ccccc2)c2ccccc2)cc1	46*	42*	-4	-4	-10	60*	ABHD4 confirm=71*
COC(=O)C1=C(c2ccc(OCc3ccccc3)cc2)C[C@@H]2CC[C@H]1N2C(=O)NCc1ccccc1	-23	21	1	7	0	x
CCCCCCCSc1cc(OC)c(CCN(C)C)cc1OC	21	32*	5	9	6	x	ABHD4 confirm=35*
COC(=O)C1=C(c2ccc(OCc3ccccc3)cc2)C[C@@H]2CC[C@H]1N2C(=O)NCc1ccc2c(c1)OCO2	-24	51*	14	4	5	x	ABHD4 confirm=33*
COc1cccc(C(=O)N2CCC3(CC2)OCCO3)c1	-1	-3	-4	6	12	x
Clc1cccc(CN2CCCCC2c2cccnc2)c1 (stereo not given)	-3	0	-1	3	3	x
CC1(C)NC(=O)[C@H]2CCCN21	-11	3	2	5	-2	x
Oc1ccc(O)c2c1C1(Cl)C(Cl)=C(Cl)C2(Cl)C1(Cl)Cl	26	-27	-4	8	2	x
COC(=O)C1=C(c2ccc(OCc3ccccc3)cc2)C[C@@H]2CC[C@H]1N2C(=O)NCc1cccc(OC)c1	-37	31*	5	2	6	x	ABHD4 confirm=35*
C=Cn1ccnc1P(=S)(c1nccn1C=C)c1nccn1C=C	41*	5	-3	5	1	43*
c1ccc(Nc2ccc(Nc3ccccc3)cc2)cc1	56*	26	-9	4	6	43*
COc1cccc(O)c1CN1CCCC(C(=O)c2sccc2C)C1 (stereo not given)	5	-5	0	-4	-9	x
CCC(C)/C=C(C)/C=C/C1=CC2=C(Cl)C(=O)C(C)(OC(C)=O)C(=O)C2=CO1 (stereo not given)	44*	x	x	x	x	68*
C=CCN1CC[C@]23c4c5ccc(O)c4OC2C(O)CC[C@@]3(O)[C@H]1C5 (stereo not given in full)	4	4	-2	-2	-1	x
CCCN1CCc2cccc3c2[C@H]1Cc1ccc(O)c(O)c1-3	77*	x	x	x	x	66*
Cc1cc(OC(=O)c2ccco2)c2c3c(c(=O)oc2c1)CCCC3	42*	-3	3	0	4	33
CC(=O)c1ccc(OCC(=O)N2CCCC(N3CCN(c4ccccc4C)CC3)C2)cc1 (stereo not given)	2	1	3	3	-1	x
CN(C=O)CP(=O)(O)CN(C)C=O	1	-2	-1	9	-3	x
Cc1ccc(C)c(C2(O)CC(C)N(C)CC2C)c1 (stereo not given)	5	-16	2	-5	2	x
CC(C)CCP(=O)(O)O	x	6	-5	x	0	x
C[C@]12CC[C@@H]3c4ccc(O)c(O)c4CC[C@H]3[C@@H]1CC[C@@H]2O	28	30*	2	11	-5	x	ABHD4 confirm=19
COc1cc(O)c(C(=O)O)c(-c2cc(O)c(O)cc2C)c1	21	37*	3	11	-4	x	ABHD4 confirm=33*
Cc1ccc(S(=O)(=O)N(C)N=O)cc1	2	1	6	-2	-5	x
CN(C)CCN=Cc1c(O)n(Cc2ccco2)c(=O)[nH]c1=O	-2	-1	1	-5	-3	x
SMILES	HTRA1 inh	ABHD4 inh	Tn7 DDE FP	TCR CD3 inh	DDE Tn6 FP inh	HTRA1 inh conf	others
CCN(CC)c1ccc(N=Cc2c(O)n(-c3cc(OC)ccc3OC)c(=O)[nH]c2=O)cc1	46*	65*	-5	9	0	14	ABHD4 confirm=4
COC(=O)C1=C(c2cccc(OC)c2OC)C[C@@H]2CC[C@H]1N2C(=O)N1CCC(C)CC1	2	-4	-1	-7	-4	x
CCOC(=O)C12C(=O)OCC1C2c1ccccc1 (stereo not given)	x	4	-7	-7	7	x
CC(C)(C)c1ccc(O)c(N=Cc2c(O)ccc3ccccc23)c1	50*	24	4	11	-8	63*
CC1Oc2cc3c(-c4c(O)cc(O)c5c(O)c6c(cc45)OC(C)C(C)C6=O)c(O)cc(O)c3c(O)c2C(=O)C1C (stereo not given)	66*	x	x	x	x	81*
COc1ccc(OC)c(N2C(=O)NC(=O)/C(=C/c3ccc([N+](=O)[O-])s3)C2=O)c1	48*	-40	-5	-25	-7	43*
CNC(C)(C)Cc1ccccc1	9	0	-2	-9	-8	x
O=C(O)C1C2CCC(O2)C1C(=O)Nc1ccc(Cl)cc1 (stereo not given)	x	8	0	-2	5	x
CCCCCP(=O)(O)c1ccccc1	2	2	-1	-6	-3	x
COc1ccc(-n2c(/C=C/c3ccc(O)c(O)c3)nc3ccccc3c2=O)cc1	66*	21	4	10	-4	63*
CN(C)C1C(=O)C(C(N)=O)=C(O)C2(O)C(=O)C3=C(O)c4c(O)cccc4C(C)(O)C3C(O)C12 (stereo not given)	56*	67*	-5	25*	-15	8	BSA probe FL=-1;TCR-CD3 inh conf=7;ABHD4 confirm=18
c1ccc(CNC2CN3CCC2CC3)cc1 (stereo not given)	6	0	-6	5	9	x
CCCCCSc1cc(OC)c(CCN)cc1OC	6	11	3	6	3	x
CCN(CC)c1ccc(N=Cc2c(O)n(Cc3ccco3)c(=O)[nH]c2=O)cc1	42*	45*	-1	10	-11	0	ABHD4 confirm=2
Cc1ncc(CN2CCCC(C(=O)c3cccc(OC(C)C)c3)C2)s1 (stereo not given)	-2	-4	7	-9	-5	x
COc1ccccc1N1CCN(Cc2cccc(Br)c2)CC1	-3	13	7	-3	-2	x
